Assay results of several laboratories.
Lines come from different studies, so protocols differ.
Target: Serine/threonine-protein kinase VRK2 (VRK2, Homo sapiens, UniProt Q86Y07)

SMILES | observed | method | tested at | remaining binding
O=C(NCC1CCOCC1)c1n[nH]cc1NC(=O)c1c(F)cccc1F | binding | competition with immobilised ligand | 1 µM | 100%
FC(F)(F)Oc1cccc(-c2cnc3ccc(-c4ccncc4)nn23)c1 | binding | competition with immobilised ligand | 5 µM | 75%
CNC(=O)Nc1ccc2c(c1)CC[C@@]21OC(=O)N(CC(=O)N(Cc2ccc(F)cc2)[C@@H](C)C(F)(F)F)C1=O | cell-free assay | competition with immobilised ligand | 1 µM | 91%
CCCNc1nc(C#Cc2ccc(Cl)s2)nc2c1ncn2[C@H]1[C@H](O)[C@H](O)[C@]2(C(=O)NC)C[C@H]12 | binding | competition with immobilised ligand | 10 µM | 31%
CN([C@@H]1CCc2c(CC(=O)O)c3cc(S(C)(=O)=O)ccc3n2C1)S(=O)(=O)c1ccc(F)cc1 | cell-free assay | competition with immobilised ligand | 1 µM | 94%
C[C@@H](c1ccc(-n2cnc3c(N)ncnc32)cc1)N1CCc2nn(C)c(Cc3ccccc3)c2C1=O | binding | competition with immobilised ligand | 0.1 µM | 47%
CCN1CCN(Cc2ccc(C(=O)Nc3ccc(C)c(Oc4ccc5c(c4)CC(=O)N5)c3)cc2C(F)(F)F)CC1 | binding | competition with immobilised ligand | 1 µM | 100%
Nc1ncc2c(n1)-c1c([nH]c3ccc(C#CC4CC4)cc13)CCCC2 | binding | competition with immobilised ligand | 1 µM | 100%
CN(C)c1ncc(F)c(-c2cnn3ncccc23)n1 | binding |  | 1 µM | 100%
Cc1c(NC(=O)c2cc(C(N)=O)nc3cc(F)ccc23)c(C(F)(F)F)nn1Cc1ccc(C(C)(C)C)cc1 | cell-free assay | competition with immobilised ligand | 1 µM | 95%
COc1ncc2cc3ccccc3nc2c1C#N | cell-free assay | competition with immobilised ligand | 5 µM | 98%
CCCCN(CCCC)C(=O)CN1C[C@@H](c2cc(OC)c3c(c2)OCO3)[C@H](C(=O)O)[C@H]1CC(C)(C)CCC | cell-free assay | competition with immobilised ligand | 1 µM | 95.4%
Cc1cnn2ncc(-c3ccnc(N(C)C)n3)c2c1 | binding |  | 1 µM | 96%
O=C(NCCCN1CCOCC1)c1ccc(Nc2nccc(-c3cc4ccccc4s3)n2)cc1 | binding | competition with immobilised ligand | 1 µM | 100%
COc1cnc(Nc2cccc(S(N)(=O)=O)c2)nc1N1CCN(c2ccccc2)C(=O)C1 | binding | competition with immobilised ligand | 1 µM | 89%
C[C@@H]1CCN(c2nccc(-c3cnn4ncccc34)n2)C1 | binding |  | 1 µM | 82%
CNC(=O)Nc1ccc2c(c1)[C@@]1(CC2)OC(=O)N(CC(=O)N(Cc2ccc(F)cc2)[C@@H](C)C(F)(F)F)C1=O | cell-free assay | competition with immobilised ligand | 1 µM | 97%
COc1ccnn2ncc(-c3ccnc(N(C)C)n3)c12 | binding |  | 1 µM | 100%
O=C(c1ccc(Nc2nccc(-c3cc4ccccc4s3)n2)cc1)N1CCC(N2CCCC2)CC1 | binding | competition with immobilised ligand | 1 µM | 35%
N[C@@H]1CCN(c2nccc(-c3cnn4ncccc34)n2)C1 | binding |  | 1 µM | 100%
O=C(NCCCC1CCCCC1)c1ccc(CNC(=O)c2cnn(-c3ccccc3)c2C(F)(F)F)cc1 | cell-free assay | competition with immobilised ligand | 0.1 µM | 100%
CN(CCCC(F)(F)F)c1nccc(-c2cnn3ncccc23)n1 | binding |  | 1 µM | 100%
O=C(c1ccc(Nc2ncc(Cl)c(-c3ccc(Cl)s3)n2)cc1)N1CCC(N2CCCC2)CC1 | binding | competition with immobilised ligand | 1 µM | 56%
